Measured values as given in publication PMC3377471 (Journal of the American Chemical Society, 2012).
*1 amine or outer side, *2 acyl side, *3 side chain or, on linkers, in order; H or OH if unused. Where a SMILES comes first, the peptide text is derived from it. [ ]: non-standard residue; d: D form. X1 = O=C([C@H]1CCC[C@@H]1N[*:1])[*:2]; X2 = O=C([C@H]1CNC[C@@H]1N[*:1])[*:2]; β3hR = N=C(N)NCCC[C@H](N)CC(=O)O; β3hT = C[C@@H](O)[C@H](N)CC(=O)O; β3hE = N[C@@H](CCC(=O)O)CC(=O)O

Key:
designed protein gp41-5 = assay: competition fluorescence polarization; parameters: species or system HIV; details: read-out: Ki for binding to gp41-5; competition FP assay
Method in brief: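 Competition fluorescence polarization binding of test compound to a designed gp41-5 construct made of three NHR segments and two CHR segments joined by flexible loops. Ki reported.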

proteinase K [1] = assay: in vitro; format: in vitro ADME; details: isolated enzyme proteinase k
HIV-1 DJ258 = format: cell-based
HIV-1 JRFL = format: cell-based
HIV-1 CC 7/86 = format: cell-based
HIV-1 UG270 = format: cell-based
proteinase K [2] = target: proteinase K (Parengyodontium album, UniProt P06873); details: in vitro, ref 3a; cited from earlier work
[3] = target: gp41-derived NHR peptide N36 (Human immunodeficiency virus type 1 group M subtype B, UniProt P04578); format: physicochemical, HIV; details: variable-temperature CD; co-assembly with NHR peptide N36
gp41-derived NHR peptide N36, sequence (P04578 546-581 limits assumed): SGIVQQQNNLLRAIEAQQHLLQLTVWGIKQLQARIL

proteinase K (Parengyodontium album, UniProt P06873), sequence (P06873 106-384): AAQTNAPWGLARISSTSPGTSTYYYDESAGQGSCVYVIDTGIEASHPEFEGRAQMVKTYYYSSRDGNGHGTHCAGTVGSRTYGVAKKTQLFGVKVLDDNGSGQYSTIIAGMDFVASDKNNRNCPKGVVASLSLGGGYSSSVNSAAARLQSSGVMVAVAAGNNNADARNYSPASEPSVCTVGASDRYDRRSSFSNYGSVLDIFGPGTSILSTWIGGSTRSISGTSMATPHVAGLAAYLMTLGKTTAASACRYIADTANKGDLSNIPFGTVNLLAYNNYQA

Row | Compound | Ki (designed protein gp41-5) | half-life (proteinase K [1]) | IC50 (HIV-1 DJ258) | IC50 (HIV-1 JRFL) | IC50 (HIV-1 CC 7/86) | IC50 (HIV-1 UG270) | resistance to degradation by proteinase K relative to α-peptide T-2635 (proteinase K [2]) | apparent Tm of helix-bundle with N36 [3]
1 | CC[C@H](C)[C@H](NC(=O)[C@H](C)NC(=O)C[C@H](CCCNC(=N)N)NC(=O)[C@H](CC(=O)O)NC(=O)[C@H](Cc1c[nH]c2ccccc12)NC(=O)C[C@H](C)NC(=O)[C@H](CCC(=O)O)NC(=O)[C@H](Cc1c[nH]c2ccccc12)NC(=O)[C@@H](NC(=O)C[C@@H](NC(C)=O)[C@@H](C)O)[C@@H](C)O)C(=O)N[C@@H](C)C(=O)N[C@@H](CCC(=O)O)CC(=O)N[C@@H](Cc1ccc(O)cc1)C(=O)N[C@@H](C)C(=O)N[C@@H](C)CC(=O)N[C@@H](CCCNC(=N)N)C(=O)N[C@H](C(=O)N[C@@H](CCC(=O)O)C(=O)N[C@@H](C)CC(=O)N[C@@H](CC(C)C)C(=O)N[C@H](C(=O)N[C@@H](CCCNC(=N)N)CC(=O)N[C@@H](C)C(=O)N[C@@H](C)C(=O)N[C@@H](CCC(N)=O)C(=O)N[C@@H](CCC(=O)O)CC(=O)N[C@@H](CCC(N)=O)C(=O)N[C@@H](CCC(N)=O)C(=O)N[C@@H](CCC(=O)O)CC(=O)N[C@@H](CCCCN)C(=O)N[C@@H](CC(N)=O)C(=O)N[C@@H](CCC(=O)O)C(=O)N[C@@H](C)CC(=O)N[C@@H](C)C(=O)N[C@@H](CC(C)C)C(=O)N[C@@H](CCCNC(=N)N)CC(=O)N[C@@H](CCC(=O)O)C(=O)N[C@@H](CC(C)C)C(N)=O)[C@@H](C)CC)[C@@H](C)CC [1α/β] | 3800 nM | 4 min | – | – | – | – | – | –
2 | CC[C@H](C)[C@H](NC(=O)[C@H](C)NC(=O)[C@H]1CNC[C@@H]1NC(=O)[C@H](CC(=O)O)NC(=O)[C@H](Cc1c[nH]c2ccccc12)NC(=O)[C@H]1CCC[C@@H]1NC(=O)[C@H](CCC(=O)O)NC(=O)[C@H](Cc1c[nH]c2ccccc12)NC(=O)[C@@H](NC(=O)C[C@@H](NC(C)=O)[C@@H](C)O)[C@@H](C)O)C(=O)N[C@@H](C)C(=O)N[C@@H](CCC(=O)O)CC(=O)N[C@@H](Cc1ccc(O)cc1)C(=O)N[C@@H](C)C(=O)N[C@H]1CCC[C@@H]1C(=O)N[C@@H](CCCNC(=N)N)C(=O)N[C@H](C(=O)N[C@@H](CCC(=O)O)C(=O)N[C@H]1CCC[C@@H]1C(=O)N[C@@H](CC(C)C)C(=O)N[C@H](C(=O)N[C@H]1CNC[C@@H]1C(=O)N[C@@H](C)C(=O)N[C@@H](C)C(=O)N[C@@H](CCC(N)=O)C(=O)N[C@@H](CCC(=O)O)CC(=O)N[C@@H](CCC(N)=O)C(=O)N[C@@H](CCC(N)=O)C(=O)N[C@@H](CCC(=O)O)CC(=O)N[C@@H](CCCCN)C(=O)N[C@@H](CC(N)=O)C(=O)N[C@@H](CCC(=O)O)C(=O)N[C@H]1CCC[C@@H]1C(=O)N[C@@H](C)C(=O)N[C@@H](CC(C)C)C(=O)N[C@H]1CNC[C@@H]1C(=O)N[C@@H](CCC(=O)O)C(=O)N[C@@H](CC(C)C)C(N)=O)[C@@H](C)CC)[C@@H](C)CC [2α/β] (Ac-[β3hT]TWE[X1]WD[X2]AIA[β3hE]YA[X1]RIE[X1]LI[X2]AAQ[β3hE]QQ[β3hE]KNE[X1]AL[X2]EL-NH2; N-terminus and C-terminus assumed) | – | – | 42 nM | 131 nM | 47 nM | 39 nM | ~ 300 fold | –
3 | CC[C@H](C)[C@H](NC(=O)[C@H](C)NC(=O)C[C@H](CCCNC(=N)N)NC(=O)[C@H](CC(=O)O)NC(=O)[C@H](Cc1c[nH]c2ccccc12)NC(=O)C[C@H](CCC(=O)O)NC(=O)[C@H](CCC(=O)O)NC(=O)[C@H](Cc1c[nH]c2ccccc12)NC(=O)[C@@H](NC(=O)C[C@H](CCCNC(=N)N)NC(C)=O)[C@@H](C)O)C(=O)N[C@@H](C)C(=O)N[C@@H](CCC(=O)O)CC(=O)N[C@@H](Cc1ccc(O)cc1)C(=O)N[C@@H](C)C(=O)N[C@@H](CCCNC(=N)N)CC(=O)N[C@@H](CCCNC(=N)N)C(=O)N[C@H](C(=O)N[C@@H](CCC(=O)O)C(=O)N[C@@H](CCC(=O)O)CC(=O)N[C@@H](CC(C)C)C(=O)N[C@H](C(=O)N[C@@H](CCCNC(=N)N)CC(=O)N[C@@H](C)C(=O)N[C@@H](C)C(=O)N[C@@H](CCC(N)=O)C(=O)N[C@@H](CCC(=O)O)CC(=O)N[C@@H](CCC(N)=O)C(=O)N[C@@H](CCC(N)=O)C(=O)N[C@@H](CCCNC(=N)N)CC(=O)N[C@@H](CCCCN)C(=O)N[C@@H](CC(N)=O)C(=O)N[C@@H](CCC(=O)O)C(=O)N[C@@H](CCC(=O)O)CC(=O)N[C@@H](C)C(=O)N[C@@H](CC(C)C)C(=O)N[C@@H](CCCNC(=N)N)CC(=O)N[C@@H](CCC(=O)O)C(=O)N[C@@H](CC(C)C)C(N)=O)[C@@H](C)CC)[C@@H](C)CC [4α/β] (Ac-[β3hR]TWE[β3hE]WD[β3hR]AIA[β3hE]YA[β3hR]RIE[β3hE]LI[β3hR]AAQ[β3hE]QQ[β3hR]KNE[β3hE]AL[β3hR]EL-NH2; N-terminus and C-terminus assumed) | 11 nM | 3.5 min | 78 nM | 153 nM | 49 nM | 56 nM | – | –
4 | Ac-RTWEEWDRAIAEYARRIEELIRAAQEQQRKNEEALREL-NH2 (N-terminus and C-terminus assumed) [3α] | < 0.2 nM | – | – | – | – | – | – | 91 °C
5 | Enfuvirtide | – | – | 200 nM | 180 nM | 140 nM | 110 nM | – | –
